Laboratory results: ChEMBL document CHEMBL5344428, “Discovery, Crystallographic Studies, and Mechanistic Investigations of Novel Phenylalanine Derivatives Bearing a Quinazolin-4-one Scaffold as Potent HIV Capsid Modulators” (J Med Chem, 2023)
pEC50, pIC50, pKd: −log10 of the molar value.

Columns and labels:
[1] = Metabolic stability in human liver assessed as intrinsic clearance at 1 uM incubated for 60 mins in presence of NADPH by LC-MS/MS analysis; assay type: ADME, tissue-based; settings: read-out: CLH
In short: (§1)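 Human liver microsomes were used at a final 0.5 mg protein/mL, incubated 60 min with an NADPH regenerating system. The no-cofactor arm replaced NADPH with buffer. T1/2 came from linear regression of the kinetic data. CLint(mic) = (0.693/T1/2)/mg microsomal protein per mL. CLint(liver) was scaled by mg microsomal protein/g liver and g liver/kg body weight.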

[2] = target: Structural capsid protein (Human immunodeficiency virus 1) (UniProt Q76129); assay: Binding affinity to HIV-1 NL4.3 monomeric capsid protein assessed as residence time by SPR analysis; settings: filed as modulator
Sequence of Structural capsid protein (Human immunodeficiency virus 1) (Q76129 as listed by the source): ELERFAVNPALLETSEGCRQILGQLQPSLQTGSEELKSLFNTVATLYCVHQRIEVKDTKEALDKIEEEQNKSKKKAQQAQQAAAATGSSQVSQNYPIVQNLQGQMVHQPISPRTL
In short: (§2)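 SPR binding of compound to monomeric or disulfide-stabilised hexameric HIV-1 CA NL4.3 protein; koff, residence time and KD derived from isotherms, monomer/hexamer ratio = KD monomer/KD hexamer. Triplicate, SD.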

[3] = target: Structural capsid protein (Human immunodeficiency virus 1) (UniProt Q76129); assay: Binding affinity to HIV-1 NL4.3 hexameric capsid protein assessed as Koff by SPR analysis; settings: filed as modulator; in short: as §2
[4] = Metabolic stability in human liver microsomes assessed as parent compound remaining at 1 uM incubated for 60 mins in presence of NADPH by LC-MS/MS analysis; assay type: ADME, Microsome; settings: 1 h; in short: as §1
[5] = tested on: Human immunodeficiency virus 1; assay: Antiviral activity against HIV-1 IIIB infected in human MT4 cells assessed as protection against virus induced cytopathic effect; assay type: functional, organism-based; settings: Human immunodeficiency virus 1, IIIB
In short: (§3)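 MT-4 cells were infected with HIV-1 IIIB or HIV-2 ROD, and cell viability was read by MTT. […] Each value was run in at least triplicate and averaged from at least three independent experiments.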

[6] = tested on: Human immunodeficiency virus 1; assay: Antiviral activity against HIV1 IIIB infected in human MT4 cells assessed as reduction in virus induced cytopathic effect measured after 5 days by MTT assay; assay type: functional, organism-based; settings: Human immunodeficiency virus 1, IIIB, MT4, 120 h; in short: as §3
[7] = tested on: Human immunodeficiency virus 1; assay: Antiviral activity against HIV1 NL4.3 infected in human U87.CD4.CXCR4 cells assessed as inhibition of late stage replication by measuring infection at 1 uM incubated for 48 hrs by microplate luminometer based single-round infection assay (reference value: 100.0 +/- 18.40%); assay type: functional; design: scale not given: the % may be the effect or the level left
[8] = Metabolic stability in human liver microsomes assessed as intrinsic clearance at 1 uM incubated for 60 mins in presence of NADPH by LC-MS/MS analysis; assay type: ADME, Microsome
[9] = target: T1, Structural capsid protein (Human immunodeficiency virus 1, UniProt Q76129); assay: Binding affinity to HIV-1 NL4.3 monomeric capsid protein assessed as dissociation constant by SPR analysis
T1 sequence (Q76129 whole entry): as the sequence (Q76129 as listed by the source) above

[10] = Metabolic stability in human liver microsomes assessed as parent compound remaining at 1 uM incubated for 60 mins in absence of NADPH by LC-MS/MS analysis; assay type: ADME, Microsome; settings: 1 h; in short: as §1
[11] = tested on: Human immunodeficiency virus 1; assay: Antiviral activity against HIV1 NL4.3 infected in human U87.CD4.CXCR4 cells assessed as inhibition of early stage replication by measuring infection at 1 uM incubated for 48 hrs by microplate luminometer based single-round infection assay (reference value: 100.0 +/- 30.99%); assay type: functional; design: scale not given: the % may be the effect or the level left
[12] = tested on: Human immunodeficiency virus 2; assay: Antiviral activity against HIV-2 ROD infected in human MT4 cells assessed as protection against virus induced cytopathic effect; assay type: functional, organism-based; settings: Human immunodeficiency virus 2, ROD; in short: as §3
[13] = tested on: Human immunodeficiency virus 2; assay: Antiviral activity against HIV2 ROD infected in human MT4 cells assessed as reduction in virus induced cytopathic effect measured after 5 days by MTT assay; assay type: functional, organism-based; settings: Human immunodeficiency virus 2, ROD, MT4, 120 h; in short: as §3
[14] = target: Structural capsid protein (Human immunodeficiency virus 1) (UniProt Q76129); assay: Binding affinity to HIV-1 NL4.3 monomeric capsid protein assessed as Koff by SPR analysis; settings: filed as modulator; in short: as §2
[15] = target: Structural capsid protein (Human immunodeficiency virus 1) (UniProt Q76129); assay: Binding affinity to HIV-1 NL4.3 hexameric capsid protein assessed as residence time by SPR analysis; settings: filed as modulator; in short: as §2
[16] = tested on: Human immunodeficiency virus 1; assay: Selectivity ratio of Kd for HIV-1 NL4.3 monomeric capsid protein to Kd for HIV-1 NL4.3 hexameric capsid protein; in short: as §2
[17] = target: T1, Structural capsid protein; assay: Binding affinity to HIV-1 NL4.3 hexameric capsid protein assessed as dissociation constant by SPR analysis
[18] = target: T1, Structural capsid protein; assay: Competitive binding affinity to HIV-1 NL4.3 hexameric capsid protein assessed as inhibition of CPSF6 binding to capsid protein by SPR analysis
[19] = (§4) Cytotoxicity against human MT4 cells assessed as reduction in cell viability incubated for 5 days by MTT assay; assay type: toxicity, cell-based; settings: MT4 cells, time 5 day
In short: (§5)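 Uninfected MT-4 cells were exposed to compound, and viability was read by the MTT method. […] Each value was run in at least triplicate and averaged from at least three independent experiments.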

[20] = Metabolic stability in human liver microsomes assessed as half-life at 1 uM incubated for 60 mins in presence of NADPH by LC-MS/MS analysis; assay type: ADME, Microsome
[21] = target: Human immunodeficiency virus type 1 reverse transcriptase (Human immunodeficiency virus 1) (UniProt Q72547); settings: dose 100.0 nM
[22] = Selectivity index, ratio of CC50 for cytotoxicity against human MT4 cells to EC50 for antiviral activity against HIV2 ROD infected in human MT4 cells; assay type: toxicity, cell-based; settings: read-out: Ratio CC50/EC50
In short: (§6)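 SI is CC50 divided by EC50. CC50 comes from MTT viability of uninfected MT-4 cells. EC50 comes from MTT-read protection of MT-4 cells infected with HIV-1 IIIB or HIV-2 ROD. Each value was run in at least triplicate.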

[23] = Selectivity index, ratio of CC50 for cytotoxicity against human MT4 cells to EC50 for antiviral activity against HIV1 IIIB infected in human MT4 cells; assay type: toxicity, cell-based; settings: read-out: Ratio CC50/EC50; in short: as §6
[24] = Selectivity ratio of EC50 for antiviral activity against HIV1 IIIB infected in human MT4 cells to EC50 for antiviral activity against HIV2 ROD infected in human MT4 cells; assay type: toxicity, cell-based
In short: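 Ratio is EC50 against HIV-1 IIIB divided by EC50 against HIV-2 ROD. Both EC50 values come from MTT-read protection of infected MT-4 cells.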

MT4 = assay: as §4; assay type: toxicity, cell-based; settings: mt4, 120 h, time 5 day; in short: as §5
[25] = Cytotoxicity against human MT4 cells assessed as reduction in cell viability; assay type: toxicity, cell-based; in short: as §5

Structure (SMILES) | pEC50 [5] | pEC50 [6] | pEC50 [12] | pEC50 [13] | selectivity ratio [22] | selectivity ratio [23] | Ratio EC50 [24] | CC50 [25] | also measured
O=C(O)Cc1ccccc1Nc1c(Cl)cccc1Cl [DICLOFENAC] | – | – | – | – | – | – | – | – | CLint scaled at 1 µM [1]: 280 mL/min/kg
COc1ccc(N(C)C(=O)[C@H](Cc2ccccc2)NC(=O)Cc2c(C)[nH]c3ccccc23)cc1 | 6.12 | 6.10 | 5.38 | 5.65 | – | – | – | – | TIME [2]: 0.000183 h; K [3]: 0.036 s⁻¹; Stability [4]: 0%; Activity [7]: 4.185%; CLH ([8]; microsomes, 1 h, 1 µM): 2114.6 µL/min/mg; pKd [9]: 6.01; Stability [10]: 106.1%; Activity [11]: 0.07%; K [14]: 1.58 s⁻¹; TIME [15]: 0.00772 h; Selectivity ratio [16]: 20.6; pKd [17]: 7.33; pIC50 [18]: 7.58; CC50 at 120 h [19]: > 32300 nM; half-life at 1 µM ([20]; liver microsomes): 42 s
Cc1cc(/C=C/C#N)cc(C)c1Nc1ccnc(Nc2ccc(C#N)cc2)n1 | – | – | – | – | – | – | – | – | inhibition [21]: 50%
O=C(CN1CCN(S(=O)(=O)c2ccc([N+](=O)[O-])cc2)CC1)N[C@@H](Cc1cc(F)cc(F)c1)c1nc2ccccc2c(=O)n1-c1ccc(S(=O)(=O)N2CCS(=O)(=O)CC2)cc1 | – | 5.52 | – | 5.71 | > 70.6 | > 45.6 | 1.54 | – | CC50 (MT4): > 139000 nM
COc1ccc(N(C)C(=O)[C@H](Cc2cc(F)cc(F)c2)NC(=O)CN2CCN(S(=O)(=O)c3ccc(C)cc3)CC2)cc1 | 6.04 | – | 6.92 | – | > 1700 | > 224 | 7.58 | > 204000 nM | –
COc1ccc(N(C)C(=O)[C@H](Cc2cc(F)cc(F)c2)NC(=O)CN2CCN(S(=O)(=O)c3ccc(Cl)cc3)CC2)cc1 | 6.03 | – | 6.36 | – | 20.6 | 9.73 | 2.11 | 9050 nM | –
COc1ccc(-n2c([C@H](Cc3ccccc3)NC(=O)CN3CCN(S(=O)(=O)c4ccc([N+](=O)[O-])cc4)CC3=O)nc3ccccc3c2=O)cc1 | – | 5.82 | – | 6.24 | > 312 | > 119 | 2.65 | – | CC50 (MT4): > 179000 nM
COc1ccc(N(C)C(=O)[C@H](Cc2cc(F)cc(F)c2)NC(=O)CN2CCN(S(=O)(=O)c3ccccc3F)CC2)cc1 | 6.74 | – | 7.05 | – | 2010 | 1000 | 2 | 181000 nM | –
COc1ccc(N(C)C(=O)[C@H](Cc2cc(F)cc(F)c2)NC(=O)CN2CCN(S(=O)(=O)c3cccc(N)c3)CC2)cc1 | 6.80 | – | 6.96 | – | 987 | 679 | 1.45 | 109000 nM | –
COc1ccc(N(C)C(=O)[C@H](Cc2ccccc2)NC(=O)CN2CCN(S(=O)(=O)c3ccc(N)cc3)CC2=O)cc1 | 6.55 | 6.55 | 7.52 | 7.52 | – | – | – | – | TIME [2]: 1.67e-05 h; K [3]: 2.04 s⁻¹; Stability [4]: 0%; Activity [7]: 0.807%; microsomal CLint at 1 µM ([8]; liver microsomes, read-out: CLH): 344 µL/min/mg; Stability [10]: 113.3%; Activity [11]: 0.092%; CLint scaled at 1 µM [1]: 309 mL/min/kg; K [14]: 13.4 s⁻¹; TIME [15]: 0.000133 h; t1/2 ([20]; microsomes, 1 h, 1 µM): 240 s
COc1ccc(N(C)C(=O)[C@H](Cc2cc(F)cc(F)c2)NC(=O)CN2CCN(S(=O)(=O)c3cccc(F)c3)CC2)cc1 | 6.62 | – | 6.92 | – | > 1690 | > 843 | 2 | > 202000 nM | –
